Entries after “also recorded” stand apart in the source; their conditions may differ.

One series has as its system P. aeruginosa PA14. To be noted: vs DMSO control; cited from earlier work.
For series [1] the following is noted: cited from earlier work.
The conditions of series [2]: mice; as reported; cited from earlier work.
A further series is described as follows: Plasma stability assay. It is filed as in vitro ADME, mouse. To be noted: 25 μM, 37 °C, period of 120 min. The essentials:
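Test compound (DMSO stock) spiked into mouse plasma (pH 7.4) at final 25 μM and incubated at 37 °C. Samples taken at 0, 15, 30, 60, 90 and 120 min, extracted with methanol containing internal standard (5 min shaking), centrifuged, and supernatants analyzed by reversed-phase C18 HPLC (water/acetonitrile + 0.1% formic acid gradient). Controls were procaine, propoxycaine and procainamide at 250 μM.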

A short description of another series: Plasma protein binding. It is filed as in vitro ADME, mouse. Particulars: murine plasma, 100 μM, 37 °C, 2 h.
Series [3] concerns mCherry-expressing P. aeruginosa. In words: Bacterial growth by total fluorescence intensity. It is filed as cell-based, Pseudomonas aeruginosa. To be noted: 100 μM, 23 h, vs DMSO control.
The test system of another series is Hep G2 cells. Put plainly: MTT assay. It is filed as cell-based, human. Particulars: up to 100 μM, 24 h. In short, it runs like this:
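Hep G2 cells grown in DMEM + 10% heat-inactivated FCS (37 °C, 5% CO2) to 75% confluency, then exposed 24 h to compound (0.01–100 μM; DMSO stock diluted in PBS, final 0.1% DMSO). Controls: vehicle, medium, and cells lysed with 0.5% Triton X-100. After two washes, MTT (final 1 mg/mL) for 3 h, then 0.04 M HCl/2-propanol for 15 min at room temperature. A560 read against 670 nm reference; normalized as (A–B)/(C–B) to Triton and vehicle controls.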
(In general: Tetrazolium assays rely on reduction of a dye to a coloured formazan, in cell work by metabolically active cells.)

For series [4], the target named is T1, LecBPA14 (Pseudomonas aeruginosa, UniProt A0A0H2ZE85).
T1 sequence (A0A0H2ZE85 2-115): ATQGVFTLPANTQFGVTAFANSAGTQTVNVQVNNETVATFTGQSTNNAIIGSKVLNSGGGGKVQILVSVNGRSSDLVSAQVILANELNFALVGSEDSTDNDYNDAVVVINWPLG
To be noted: read-out: LecBPA14 IC50; previously published; cited from earlier work.

Another series has as its target LecBPAO1 (Pseudomonas aeruginosa, UniProt Q9HYN5). In words: Isothermal titration calorimetry. It is filed as binding. To be noted: ITC, 25 °C, mean. (Isothermal titration calorimetry measures the heat released or taken up as one component is titrated into another.)
In series [5] the target is T1, LecBPA14. To be noted: ITC, 25 °C, mean.

LecBPAO1, sequence (Q9HYN5 2-115 limits assumed): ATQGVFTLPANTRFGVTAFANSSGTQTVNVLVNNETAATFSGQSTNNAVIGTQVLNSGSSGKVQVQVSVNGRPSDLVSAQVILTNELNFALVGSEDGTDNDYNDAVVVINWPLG

Consider `CO[C@@H]1O[C@@H](C)[C@@H](O)[C@@H](O)[C@@H]1O` [Compound 42, methyl α-L-fucoside], for which the “effect on biofilm formation” value with P. aeruginosa PA14 was “nonsignificant effect”.
With `C[C@@H]1O[C@H](CNS(=O)(=O)c2cccs2)[C@@H](O)[C@H](O)[C@@H]1O` [Compound 7], the “metabolic stability against liver microsomes and murine plasma” value in [1] is given as “good metabolic stability”. Further, the “toxicity in a murine pharmacokinetics model” value in series [2] is recorded as “nontoxic”.
Take `Cc1cc(C)c(S(=O)(=O)NC[C@H]2O[C@@H](C)[C@@H](O)[C@@H](O)[C@@H]2O)c(C)c1` [Compound 6]: the “metabolic stability against liver microsomes and murine plasma” value in series [1] is reported as “good metabolic stability”. Also, the “toxicity in a murine pharmacokinetics model” value in [2] is reported as “nontoxic”.
For `CO[C@H]1O[C@H](CO)[C@@H](O)[C@H](O)[C@@H]1O` [Compound 1, methyl α-D-mannoside], the “effect on biofilm formation” value in the series with P. aeruginosa PA14 is recorded as “nonsignificant effect”.
For `Cc1oncc1S(=O)(=O)NC[C@H]1O[C@@H](C)[C@@H](O)[C@@H](O)[C@@H]1O` [Compound 17, N-β-L-Fucopyranosylmethyl 5-Methyl-4-isoxazolesulfonamide], the “stability in murine plasma” value in the series “Plasma stability assay” was “fully stable”.
In the case of `C[C@@H]1O[C@H](CNS(=O)(=O)c2ccc(C#Cc3ccccc3)s2)[C@@H](O)[C@H](O)[C@@H]1O` [Compound 29, N-β-L-Fucopyranosylmethyl 5-Phenylethynyl-2-thiophenesulfonamide], the “plasma protein binding (in words)” value in “Plasma protein binding” is on record as “highly bound; also recorded: very high plasma protein binding”. Moreover, the “stability in murine plasma” value in “Plasma stability assay” is given as “fully stable”. For the same compound, in [3], the “bacterial growth (total fluorescence intensity)” value was “comparable densities”. The “toxicity to Hep G2 cells (in words)” value in the series on Hep G2 cells is “weak toxicity; also recorded: moderate mammalian cytotoxicity”.
As a reminder, the IC50 is the concentration at which inhibition is half-maximal. For the compound `COc1ccc(/C=C/C(=O)NC[C@H]2O[C@@H](C)[C@@H](O)[C@@H](O)[C@@H]2O)cc1OC` [Compound 5], at LecBPA14 [4], the half-maximal inhibitory concentration (IC50) was 2800 nM.
For `Cc1cc(S(=O)(=O)NC[C@H]2O[C@@H](C)[C@@H](O)[C@@H](O)[C@@H]2O)c(C)s1` [Compound 22, N-β-L-Fucopyranosylmethyl 2,5-Dimethyl-3-thiophenesulfonamide], in the series “Plasma stability assay”, the “stability in murine plasma” value is reported as “fully stable”. Moreover, in series [3], the “bacterial growth (total fluorescence intensity)” value was “comparable densities”. Further, on LecBPAO1, the “-TΔS LecBPAO1” value was determined as 3.23 kcal/mol and the “ΔH LecBPAO1” value is -11.3 kcal/mol. At LecBPA14 [5], the “-TΔS LecBPA14” value was found to be 0.789 kcal/mol and the “ΔH LecBPA14” value is -9.66 kcal/mol.
For `Cc1ccc(S(=O)(=O)NC[C@H]2O[C@@H](C)[C@@H](O)[C@@H](O)[C@@H]2O)s1` [Compound 23, N-β-L-Fucopyranosylmethyl 5-Methyl-2-thiophenesulfonamide], the “stability in murine plasma” value in “Plasma stability assay” is recorded as “fully stable”.
The same measure, in the same setting: for `C[C@@H]1O[C@H](CNS(=O)(=O)c2cc(Cl)c(Cl)s2)[C@@H](O)[C@H](O)[C@@H]1O` [Compound 27, N-β-L-Fucopyranosylmethyl 4,5-Dichloro-2-thiophenesulfonamide] the value was “fully stable”.

The values above are taken from PMC6873108 (Journal of Medicinal Chemistry, 2019).
